SKN-1 inh: suppressors of acrylamide-induced Pgst-4::GFP reporter in worms, primary screen, SKN-1 inhibitor project, whole organism, uHTS, GFP/RFP fluorescence ratio, strain VP596; inhibition, % at 21.8 µM; actives 0.49% (n = 360,000); C. elegans VP596 Pgst-4::GFP/RFP ratio, 24 h;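 active = interference check ratio from 0.5 to 1.5 plus GFP to RFP signal ratio inhibition reaching or exceeding a fixed threshold, cut at about 30% in these data, passing the limit was not always enough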
TLR9-MyD88 inh: inhibitors of TLR9-MyD88 association in cells, primary screen, cell-based, CHO, BLA complementation, fluorescence | Toll-like receptor 9 (Homo sapiens) + Myeloid differentiation primary response protein … | CCF4 FRET ratio | inhibition, % at 4.98 µM | actives 0.21% (n = 340,000) | AID 504734, 2011;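 active = inhibition above the mean over all tested compounds plus 3 SD, cut at about 21% in these data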
NOD2 RIPK2 PPI: NOD2-RIPK2 binding disruptors in cells, primary screen, fluorescence, CHO cells, BLA complementation | actives 0.38% (n = 360,000) | Receptor-interacting serine/threonine-protein kinase 2 (Homo sapiens), O43353 | inhibition, % at 4.98 µM | CCF4 ratio; in the data active = inhibition above about 21%
TLR4 MyD88 comp: inhibitors of TLR4-MyD88 association in cells, primary screen, cell-based, HeLa CL3-4, BLA complementation, FRET ratio; inhibition, % at 8.4 µM; Toll-like receptor 4 (Homo sapiens) + Myeloid differentiation primary response protein …; actives 0.18% (n = 200,000); AID 861, 2007; HeLa CL3-4 TLR4/MyD88 BLA complementation; in the data active = inhibition above about 25%
MT1-MMP act inh: blockers of MT1-MMP proenzyme processing, primary screen, HT1080 RFP-PRO-GFP cells, GFP/RFP fluorescence; Matrix metalloproteinase-14 (Homo sapiens), P50281; GFP/RFP ratio fluorescence, overnight; percent of plate control window, DMSO zero; GFP/RFP ratio change, % at 20 µM; actives 0.061% (n = 360,000); AID 651647, 2012;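 active = GFP/RFP ratio change of at least 30% with cell ATP level not reduced by more than half and red fluorescence within 50% of control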
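Assay system – RFP-PRO-GFP reporter HT1080 cells · Compound dosing – single dose of 20 µM compound, 1% DMSO final · Incubation – overnight compound exposure at 37 °C · Measure – GFP/RFP fluorescence ratio · Benchmarks – DMSO wells and RFP-L50D-GFP cells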
Hits are given with their value; 0 = inactive; - = no result shown. The list is not random: actives were taken first. Their share in the collection is about 0.99%.

SMILES	SKN-1 inh	TLR9-MyD88 inh	NOD2 RIPK2 PPI	TLR4 MyD88 comp	MT1-MMP act inh
CCC1NC(=O)c2cccnc2-n2c1nc1ccc(F)cc1c2=O (stereo not drawn)	0	0	0	-	0
Cc1ccc(Nc2nc(CSc3n[nH]c(N)n3)cs2)cc1	0	0	0	-	0
Cc1oncc1-c1csc(-c2ccccc2Cl)n1	45	0	0	0	0
COc1ccc(NC(=O)C(C2CC2)n2c(=O)c(-c3ccco3)nc3ccccc32)cc1 (stereo not drawn)	0	-	0	-	0
O=C1CCC(C(=O)OCC(=O)N2N=C3/C(=C\c4ccccc4)CCCC3C2c2ccccc2)N1 (stereo not drawn)	37	0	0	-	0
c1csc(-c2cn3ccc4ccccc4c3n2)c1	39.4	0	0	0	0
CC(C)C(=O)NCCc1nc(-c2ccccc2Cl)no1	36	0	0	-	0
O=C(Nc1ccc2oc(-c3cccnc3)nc2c1)c1ccc(Br)o1	35.5	0	0	0	0
c1cc(-c2cccs2)nc(-c2cccs2)c1	0	0	0	0	0
COC(=O)c1ccc(N2C(c3cc(OC)cc(OC)c3)=Cc3ccc(-c4cccnc4)cc3C2CC(=O)C2CC2)cc1 (stereo not drawn)	0	-	0	-	0
C=CCNc1ncnc2sc(SC)nc12	50	0	0	-	0
COc1ccc(C)cc1NC(=O)CNC(=O)c1sc2ccccc2c1Cl	0	0	0	-	0
COc1cccc(NC(=O)CN2CCc3ccccc3C2)c1	35	0	0	-	0
N#CC(C#N)=C(N)/C(C#N)=C/c1cc(O)c(O)c(O)c1	93	0	0	-	0
CC(C)(C)C1C/C(=C/c2ccccn2)C(=O)/C(=C/c2ccccn2)C1 (stereo not drawn)	0	0	27	0	0
O=C(NCCc1nc(-c2ccccc2Cl)no1)c1ccccc1	0	0	0	-	0
O=C1c2cccc3c(N4CCCCC4)ccc(c23)C(=O)N1c1ccc(Cl)cn1	-	-	-	28	-
COc1ccc(C(=O)/C=C/c2cn(CC(O)CN3CCOCC3)c3ccccc23)cc1 (stereo not drawn)	0	0	0	0	0
CCCn1c(SCC(=O)Nc2ccc3c(c2)OCO3)n[nH]c1=O	0	0	0	-	0
CCOc1ccc(N=Nc2c(=O)[nH]n3c(C)cc(C)nc23)cc1	45	0	0	0	0
COCCCNC(=O)c1ccc2c3c(onc13)-c1ccccc1C2=O	62.1	0	0	-	0
CC(C)(C)c1ccc(S(=O)(=O)N(CCCN2CCOCC2)Cc2cccs2)cc1	0	0	0	0	0
O=C(OCn1ncc(Br)c(Br)c1=O)c1ccc(F)cc1	0	35	74	0	0
COc1cc(C(=O)N(C)CC(=O)Nc2cccc(F)c2)ccc1OCc1ccccc1	0	0	0	-	0
Cc1cccc(N2CCN(C(=O)Cn3sc4nc(C)cc(C)c4c3=O)CC2C)c1 (stereo not drawn)	0	0	23	0	0
CCCCSc1ccc2nc(-c3ccc(C#N)cc3)cn2c1	0	0	0	0	0
CCCOC(=O)c1ccc(NC(=O)/C=C/c2cccs2)cc1	47	0	0	0	0
O=S(=O)(c1cnc(Cl)c(Cl)c1)N1CCc2ccccc21	0	0	0	-	0
CCOC(=O)N1CCC(N2C(=O)c3ccc(C(=O)Nc4ccc(OC)cc4)cc3C2=O)CC1	0	0	0	-	0

High-throughput results (PubChem)
